Key:
[1] = biological target: 3-phosphoinositide-dependent protein kinase 1 (Homo sapiens) (UniProt O15530); experiment: Percent residual activity, relative to control, of PDK1 at 1 uM concentration of inhibitor in presence of 20 uM ATP
How it was run: (§1)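 It is expressed as percent of activity in control incubations without inhibitor, as the mean of duplicate determinations. The protocol follows earlier published panel methods.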

[2] = biological target: AMP-activated protein kinase, AMPK (Homo sapiens) (UniProt P54646+O43741+P54619+Q9UGJ0+Q9Y478+Q13131+Q9UGI9); experiment: Percent residual activity, relative to control, of AMPK at 1 uM concentration of inhibitor in presence of 50 uM ATP; type: protein-complex assay; how it was run: as §1
[3] = biological target: Dual specificity mitogen-activated protein kinase kinase 1 (Homo sapiens) (UniProt Q02750); experiment: Percent residual activity, relative to control, of MKK1 at 1 uM concentration of inhibitor in presence of 5 uM ATP; how it was run: as §1
[4] = biological target: Glycogen synthase kinase-3 beta (Homo sapiens) (UniProt P49841); experiment: Percent residual activity, relative to control, of GSK3 beta at 1uM concentration of inhibitor in presence of 5uM ATP; how it was run: as §1
[5] = biological target: c-Jun N-terminal kinase, JNK (Homo sapiens) (UniProt P45983+P53779+P45984); experiment: Percent residual activity, relative to control, of JNK/SAPK1c at 1 uM concentration of inhibitor in presence of 20 uM ATP; type: protein assay; how it was run: as §1
[6] = biological target: Serine/threonine-protein kinase Nek7 (Homo sapiens) (UniProt Q8TDX7); experiment: Percent residual activity, relative to control, of NEK7 at 1 uM concentration of inhibitor in presence of 20 uM ATP; how it was run: as §1
[7] = biological target: Mitogen-activated protein kinase 11 (Homo sapiens) (UniProt Q15759); experiment: Percent residual activity, relative to control, of SAPK2b/p38ss2 at 1 uM concentration of inhibitor in presence of 20 uM ATP; how it was run: as §1
[8] = biological target: Tyrosine-protein kinase CSK (Homo sapiens) (UniProt P41240); experiment: Percent residual activity, relative to control, of CSK at 1 uM concentration of inhibitor in presence of 20 uM ATP; how it was run: as §1
[9] = biological target: Serine/threonine-protein kinase 3 (Homo sapiens) (UniProt Q13188); experiment: Percent residual activity, relative to control, of MST2 at 1 uM concentration of inhibitor in presence of 20 uM ATP; how it was run: as §1
[10] = biological target: RAC-beta serine/threonine-protein kinase (Homo sapiens) (UniProt P31751); experiment: Percent residual activity, relative to control, of PKB beta at 1uM concentration of inhibitor in presence of 50uM ATP; how it was run: as §1
[11] = biological target: Serine/threonine-protein kinase pim-2 (Homo sapiens) (UniProt Q9P1W9); experiment: Percent residual activity, relative to control, of PIM2 at 1uM concentration of inhibitor in presence of 5uM ATP; how it was run: as §1
[12] = biological target: Serine/threonine-protein kinase Chk2 (Homo sapiens) (UniProt O96017); experiment: Percent residual activity, relative to control, of CHK2 at 1uM concentration of inhibitor in presence of 20uM ATP; how it was run: as §1
[13] = biological target: Inhibitor of nuclear factor kappa-B kinase subunit beta (Homo sapiens) (UniProt O14920); experiment: Percent residual activity, relative to control, of IKK beta at 1 uM concentration of inhibitor in presence of 5 uM ATP
How it was run: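 Kinase panel assay run at an ATP concentration close to the kinase's Km. Inhibitor tested at 1 µM. Activity expressed as percent residual relative to control incubations without inhibitor, as the mean of duplicate determinations.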

[14] = biological target: Protein kinase C alpha type (Homo sapiens) (UniProt P17252); experiment: Percent residual activity, relative to control, of PKC alpha at 1uM concentration of inhibitor in presence of 20uM ATP; how it was run: as §1
[15] = biological target: Mitogen-activated protein kinase 13 (Homo sapiens) (UniProt O15264); experiment: Percent residual activity, relative to control, of SAPK4/p38 delta at 1 uM concentration of inhibitor in presence of 5 uM ATP; how it was run: as §1
[16] = biological target: Ribosomal protein S6 kinase alpha-1 (Homo sapiens) (UniProt Q15418); experiment: Percent residual activity, relative to control, of MAPKAP-K1a/Rsk1 at 1 uM concentration of inhibitor in presence of 50 uM ATP; how it was run: as §1
[17] = biological target: Mitogen-activated protein kinase 1 (Homo sapiens) (UniProt P28482); experiment: Percent residual activity, relative to control, of MAPK2/ERK2 at 1 uM concentration of inhibitor in presence of 50 uM ATP; how it was run: as §1
Homo sapiens = organism: Homo sapiens; experiment: Percent residual activity, relative to control, of MAPKAP-K1b/Rsk2 at 1 uM concentration of inhibitor in presence of 50 uM ATP; how it was run: as §1
[18] = biological target: Ribosomal protein S6 kinase (P70S6K) (Homo sapiens) (UniProt Q9UBS0+P23443); experiment: Percent residual activity, relative to control, of P70S6K at 1 uM concentration of inhibitor in presence of 20 uM ATP; type: protein-complex assay; how it was run: as §1
[19] = biological target: Casein kinase I (Homo sapiens) (UniProt Q9HCP0+P78368+P48730+P49674+P48729); experiment: Percent residual activity, relative to control, of CK1 at 1 uM concentration of inhibitor in presence of 20 uM ATP; type: protein assay; how it was run: as §1
[20] = biological target: Aurora kinase B (Homo sapiens) (UniProt Q96GD4); experiment: Percent residual activity, relative to control, of Aurora-B at 1 uM concentration of inhibitor in presence of 20 uM ATP; how it was run: as §1
[21] = biological target: SRSF protein kinase 1 (Homo sapiens) (UniProt Q96SB4); experiment: Percent residual activity, relative to control, of SRPK1 at 1 uM concentration of inhibitor in presence of 50 uM ATP; how it was run: as §1
[22] = biological target: Serine/threonine-protein kinase Nek6 (Homo sapiens) (UniProt Q9HC98); experiment: Percent residual activity, relative to control, of NEK6 at 1 uM concentration of inhibitor in presence of 50 uM ATP; how it was run: as §1
[23] = biological target: Serine/threonine-protein kinase Chk1 (Homo sapiens) (UniProt O14757); experiment: Percent residual activity, relative to control, of CHK1 at 1 uM concentration of inhibitor in presence of 20 uM ATP; how it was run: as §1
[24] = biological target: MAP kinase-interacting serine/threonine-protein kinase 2 (Homo sapiens) (UniProt Q9HBH9); experiment: Percent residual activity, relative to control, of MNK2 at 1 uM concentration of inhibitor in presence of 50 uM ATP; how it was run: as §1

Tyrosine-protein kinase CSK (Homo sapiens), sequence (P41240 2-450 limits assumed): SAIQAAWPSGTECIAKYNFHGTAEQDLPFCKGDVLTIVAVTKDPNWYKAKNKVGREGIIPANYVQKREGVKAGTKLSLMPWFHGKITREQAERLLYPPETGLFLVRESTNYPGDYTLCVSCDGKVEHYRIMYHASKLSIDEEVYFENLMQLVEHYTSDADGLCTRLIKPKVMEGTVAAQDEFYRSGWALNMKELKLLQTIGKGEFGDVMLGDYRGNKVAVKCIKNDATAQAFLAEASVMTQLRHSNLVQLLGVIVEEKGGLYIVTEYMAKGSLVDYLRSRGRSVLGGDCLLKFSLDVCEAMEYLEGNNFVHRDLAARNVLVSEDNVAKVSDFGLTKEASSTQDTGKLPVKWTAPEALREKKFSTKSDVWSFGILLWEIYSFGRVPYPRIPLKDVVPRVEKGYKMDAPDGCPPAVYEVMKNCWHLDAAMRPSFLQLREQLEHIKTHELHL
SRSF protein kinase 1 (Homo sapiens), sequence (Q96SB4 whole entry): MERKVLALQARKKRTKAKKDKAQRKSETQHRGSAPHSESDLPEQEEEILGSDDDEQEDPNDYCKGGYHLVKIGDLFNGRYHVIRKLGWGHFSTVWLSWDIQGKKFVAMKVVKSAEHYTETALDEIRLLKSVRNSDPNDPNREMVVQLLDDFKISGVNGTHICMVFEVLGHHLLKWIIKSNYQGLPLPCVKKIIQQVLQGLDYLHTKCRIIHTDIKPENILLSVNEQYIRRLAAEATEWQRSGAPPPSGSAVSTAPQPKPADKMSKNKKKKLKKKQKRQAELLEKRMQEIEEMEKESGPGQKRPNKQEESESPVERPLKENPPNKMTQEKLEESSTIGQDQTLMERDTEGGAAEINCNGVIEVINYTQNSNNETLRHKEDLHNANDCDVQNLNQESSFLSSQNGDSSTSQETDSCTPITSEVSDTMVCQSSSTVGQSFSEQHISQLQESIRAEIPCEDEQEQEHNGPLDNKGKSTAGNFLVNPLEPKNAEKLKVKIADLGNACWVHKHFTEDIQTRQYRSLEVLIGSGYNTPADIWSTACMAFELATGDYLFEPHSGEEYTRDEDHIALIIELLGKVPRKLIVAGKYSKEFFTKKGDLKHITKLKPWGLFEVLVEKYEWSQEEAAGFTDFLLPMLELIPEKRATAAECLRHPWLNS
Mitogen-activated protein kinase 13 (Homo sapiens), sequence (O15264 whole entry): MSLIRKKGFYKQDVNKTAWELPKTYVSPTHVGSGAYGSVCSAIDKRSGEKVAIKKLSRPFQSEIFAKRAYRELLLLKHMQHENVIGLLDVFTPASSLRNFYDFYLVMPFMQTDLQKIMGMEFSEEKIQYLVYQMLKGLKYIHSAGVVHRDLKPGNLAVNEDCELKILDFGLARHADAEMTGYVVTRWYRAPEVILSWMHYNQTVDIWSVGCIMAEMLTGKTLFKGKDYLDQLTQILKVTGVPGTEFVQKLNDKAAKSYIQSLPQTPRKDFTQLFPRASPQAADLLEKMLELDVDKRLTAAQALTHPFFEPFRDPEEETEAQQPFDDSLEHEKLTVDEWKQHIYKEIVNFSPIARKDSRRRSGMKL
Glycogen synthase kinase-3 beta (Homo sapiens), sequence (P49841 whole entry, looked up): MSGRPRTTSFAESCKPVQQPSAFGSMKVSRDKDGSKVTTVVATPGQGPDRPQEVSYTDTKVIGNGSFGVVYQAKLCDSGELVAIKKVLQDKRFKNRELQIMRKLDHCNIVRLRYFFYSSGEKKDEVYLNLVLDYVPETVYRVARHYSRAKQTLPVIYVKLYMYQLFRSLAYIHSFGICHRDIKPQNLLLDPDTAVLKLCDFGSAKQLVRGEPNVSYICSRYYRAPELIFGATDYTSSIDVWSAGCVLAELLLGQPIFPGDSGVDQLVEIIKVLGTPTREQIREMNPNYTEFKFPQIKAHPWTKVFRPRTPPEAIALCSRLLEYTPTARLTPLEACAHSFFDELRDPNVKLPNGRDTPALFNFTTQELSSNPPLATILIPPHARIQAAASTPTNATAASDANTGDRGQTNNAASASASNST
Aurora kinase B (Homo sapiens), sequence (Q96GD4 whole entry): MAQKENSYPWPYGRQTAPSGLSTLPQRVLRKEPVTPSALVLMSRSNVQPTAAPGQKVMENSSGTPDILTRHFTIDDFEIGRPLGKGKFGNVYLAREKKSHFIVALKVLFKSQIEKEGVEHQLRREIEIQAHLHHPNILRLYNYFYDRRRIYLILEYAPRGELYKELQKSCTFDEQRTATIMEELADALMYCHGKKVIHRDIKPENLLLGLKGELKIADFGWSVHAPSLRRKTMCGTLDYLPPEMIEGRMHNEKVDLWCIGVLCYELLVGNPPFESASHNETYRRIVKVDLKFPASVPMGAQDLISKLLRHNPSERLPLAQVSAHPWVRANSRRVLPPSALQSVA
Mitogen-activated protein kinase 1 (Homo sapiens), sequence (P28482 whole entry): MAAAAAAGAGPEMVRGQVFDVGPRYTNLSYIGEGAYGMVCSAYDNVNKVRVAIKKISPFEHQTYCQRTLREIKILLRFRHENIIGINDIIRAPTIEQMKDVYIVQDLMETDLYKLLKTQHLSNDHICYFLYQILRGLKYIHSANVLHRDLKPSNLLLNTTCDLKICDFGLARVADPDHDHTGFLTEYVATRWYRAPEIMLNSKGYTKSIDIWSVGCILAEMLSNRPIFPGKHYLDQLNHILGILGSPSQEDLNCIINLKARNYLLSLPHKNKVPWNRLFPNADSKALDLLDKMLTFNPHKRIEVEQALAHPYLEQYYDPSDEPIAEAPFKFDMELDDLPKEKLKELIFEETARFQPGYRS
Serine/threonine-protein kinase Nek6 (Homo sapiens), sequence (Q9HC98 whole entry): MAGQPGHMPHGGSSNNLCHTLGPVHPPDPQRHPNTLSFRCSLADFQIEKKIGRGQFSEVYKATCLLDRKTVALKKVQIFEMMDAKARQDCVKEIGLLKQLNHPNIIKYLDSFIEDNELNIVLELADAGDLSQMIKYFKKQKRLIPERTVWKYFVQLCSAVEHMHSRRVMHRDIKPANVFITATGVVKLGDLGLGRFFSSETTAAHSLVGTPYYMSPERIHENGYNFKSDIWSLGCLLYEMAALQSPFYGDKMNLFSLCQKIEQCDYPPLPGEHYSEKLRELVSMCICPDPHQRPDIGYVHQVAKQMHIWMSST
Serine/threonine-protein kinase 3 (Homo sapiens), sequence (Q13188 whole entry): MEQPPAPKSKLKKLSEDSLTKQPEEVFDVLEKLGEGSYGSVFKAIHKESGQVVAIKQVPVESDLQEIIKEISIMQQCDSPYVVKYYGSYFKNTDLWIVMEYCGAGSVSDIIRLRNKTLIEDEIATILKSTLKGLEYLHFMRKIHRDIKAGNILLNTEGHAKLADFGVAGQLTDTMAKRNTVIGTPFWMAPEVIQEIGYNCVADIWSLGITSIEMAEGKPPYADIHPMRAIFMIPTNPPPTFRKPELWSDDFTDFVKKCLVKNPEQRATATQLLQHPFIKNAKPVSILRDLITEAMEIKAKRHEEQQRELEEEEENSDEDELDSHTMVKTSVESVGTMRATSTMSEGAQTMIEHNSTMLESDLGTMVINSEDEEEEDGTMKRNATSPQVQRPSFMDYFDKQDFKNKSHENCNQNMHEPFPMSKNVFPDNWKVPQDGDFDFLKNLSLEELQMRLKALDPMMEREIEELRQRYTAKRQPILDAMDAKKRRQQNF
Serine/threonine-protein kinase Chk2 (Homo sapiens), sequence (O96017 whole entry): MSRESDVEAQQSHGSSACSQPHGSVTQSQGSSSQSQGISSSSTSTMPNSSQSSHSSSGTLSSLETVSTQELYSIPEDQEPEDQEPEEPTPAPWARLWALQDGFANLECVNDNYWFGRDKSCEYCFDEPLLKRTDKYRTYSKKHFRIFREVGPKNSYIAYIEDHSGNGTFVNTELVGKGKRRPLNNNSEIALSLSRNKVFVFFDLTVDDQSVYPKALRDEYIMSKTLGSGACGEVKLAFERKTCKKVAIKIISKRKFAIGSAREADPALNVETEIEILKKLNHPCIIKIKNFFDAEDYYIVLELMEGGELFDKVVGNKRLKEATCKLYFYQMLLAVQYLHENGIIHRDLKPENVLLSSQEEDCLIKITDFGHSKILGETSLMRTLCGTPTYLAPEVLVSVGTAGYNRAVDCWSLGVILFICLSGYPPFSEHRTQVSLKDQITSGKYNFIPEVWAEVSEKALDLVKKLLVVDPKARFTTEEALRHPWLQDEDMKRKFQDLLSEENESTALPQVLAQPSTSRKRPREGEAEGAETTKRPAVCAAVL
Serine/threonine-protein kinase pim-2 (Homo sapiens), sequence (Q9P1W9 whole entry, looked up): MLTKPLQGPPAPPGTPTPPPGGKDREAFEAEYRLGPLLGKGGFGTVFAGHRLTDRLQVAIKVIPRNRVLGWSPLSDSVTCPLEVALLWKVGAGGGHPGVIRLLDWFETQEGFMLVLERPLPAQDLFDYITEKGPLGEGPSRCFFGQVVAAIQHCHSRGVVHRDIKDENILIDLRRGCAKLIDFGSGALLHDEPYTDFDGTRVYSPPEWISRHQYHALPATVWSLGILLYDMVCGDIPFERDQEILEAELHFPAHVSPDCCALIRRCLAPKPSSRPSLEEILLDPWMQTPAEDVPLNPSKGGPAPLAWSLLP

N=C(N)NCCC[C@@H](NC(=O)[C@@H](CCCNC(=N)N)NC(=O)[C@@H](CCCNC(=N)N)NC(=O)[C@@H](CCCNC(=N)N)NC(=O)[C@@H](CCCNC(=N)N)NC(=O)[C@@H](CCCNC(=N)N)NC(=O)CCCCCNC(=O)[C@H]1O[C@@H](n2cnc3c(N)ncnc32)[C@H](O)[C@@H]1O)C(N)=O
Activity [1]: 62%
Activity [2]: 48%
Activity [3]: 77%
Activity [4]: 56%
Activity [5]: 70%
Activity [6]: 58%
Activity [7]: 85%
Activity [8]: 48%
Activity [9]: 77%
Activity [10]: 3%
Activity [11]: 38%
Activity [12]: 14%
Activity [13]: 94%
Activity [14]: 31%
Activity [15]: 107%
Activity [16]: 28%
Activity [17]: 100%
Activity (Homo sapiens): 12%
Activity [18]: 7%
Activity [19]: 106%
Activity [20]: 103%
Activity [21]: 100%
Activity [22]: 94%
Activity [23]: 16%
Activity [24]: 99%
